{"source": "ChEMBL document CHEMBL2331121", "about": "“Design, synthesis, and pharmacological characterization of N- and O-substituted 5,6,7,8-tetrahydro-4H-isoxazolo[4,5-d]azepin-3-ol analogues: novel 5-HT(2A)/5-HT(2C) receptor agonists with pro-cognitive properties” (J Med Chem, 2013)", "key": {"Mus musculus [1]": {"test_system": "Mus musculus", "assay": "Procognitive effect in C57Bl/6J mouse assessed as time spent in familiar arm at 0.43 mg/kg, po administered 30 mins prior to acquisition trial measured after 24 hrs by Y-maze test", "format": "functional", "summary_of_the_method": "(§1)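 Male C57Bl/6J mice aged 8 weeks, two-trial place recognition Y-maze. 3 min acquisition with two arms open; 24 h ITI; 3 min retention with all three arms open. Drug given po 30 min before acquisition, vehicle 10% HP-βCD. SB242084 2.1 mg/kg co-administered where stated; doses as free base. Readouts are % distance, arm entries and time in each arm. Familiar arms pooled; one-way ANOVA.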"}, "[2]": {"target": "T1, 5-hydroxytryptamine receptor 2C (Homo sapiens) (UniProt P28335)", "T1 sequence (whole entry)": "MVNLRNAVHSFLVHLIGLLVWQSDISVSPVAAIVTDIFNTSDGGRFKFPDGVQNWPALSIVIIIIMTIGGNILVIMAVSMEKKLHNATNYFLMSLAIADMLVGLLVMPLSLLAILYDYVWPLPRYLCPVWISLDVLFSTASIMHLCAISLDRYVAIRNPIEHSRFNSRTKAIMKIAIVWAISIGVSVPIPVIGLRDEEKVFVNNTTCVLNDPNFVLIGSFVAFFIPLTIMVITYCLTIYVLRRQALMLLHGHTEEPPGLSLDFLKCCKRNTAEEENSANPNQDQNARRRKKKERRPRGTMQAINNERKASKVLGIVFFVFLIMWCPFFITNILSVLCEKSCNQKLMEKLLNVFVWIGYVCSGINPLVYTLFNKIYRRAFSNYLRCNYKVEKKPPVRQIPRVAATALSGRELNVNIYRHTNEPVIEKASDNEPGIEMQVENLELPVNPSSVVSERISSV", "assay": "Ratio of EC50 for human 5HT2C receptor by calcium fiux-based fluorescence assay to […] accumulation-based TR-FRET assay", "format": "functional"}, "Mus musculus [3]": {"test_system": "Mus musculus", "assay": "Procognitive effect in C57Bl/6J mouse assessed as number of novel arm entries at 0.43 mg/kg, po administered 30 mins prior to acquisition trial measured after 24 hrs by Y-maze test", "format": "functional", "summary_of_the_method": "as §1"}, "Homo sapiens [4]": {"species_on_record": "Homo sapiens", "assay": "Selectivity ratio of EC50 for human 5HT2A receptor to EC50 for M1 muscarinic receptor (unknown origin) by FLIPR assay"}, "Mus musculus [5]": {"test_system": "Mus musculus", "assay": "Procognitive effect in C57Bl/6J mouse assessed as number of familiar arm entry at 0.43 mg/kg, po administered 30 mins prior to acquisition trial measured after 24 hrs by Y-maze test", "format": "functional", "summary_of_the_method": "as §1"}, "[6]": {"target": "T2, 5-hydroxytryptamine receptor 2C (Rattus norvegicus) (UniProt P08909)", "T2 sequence (whole entry)": "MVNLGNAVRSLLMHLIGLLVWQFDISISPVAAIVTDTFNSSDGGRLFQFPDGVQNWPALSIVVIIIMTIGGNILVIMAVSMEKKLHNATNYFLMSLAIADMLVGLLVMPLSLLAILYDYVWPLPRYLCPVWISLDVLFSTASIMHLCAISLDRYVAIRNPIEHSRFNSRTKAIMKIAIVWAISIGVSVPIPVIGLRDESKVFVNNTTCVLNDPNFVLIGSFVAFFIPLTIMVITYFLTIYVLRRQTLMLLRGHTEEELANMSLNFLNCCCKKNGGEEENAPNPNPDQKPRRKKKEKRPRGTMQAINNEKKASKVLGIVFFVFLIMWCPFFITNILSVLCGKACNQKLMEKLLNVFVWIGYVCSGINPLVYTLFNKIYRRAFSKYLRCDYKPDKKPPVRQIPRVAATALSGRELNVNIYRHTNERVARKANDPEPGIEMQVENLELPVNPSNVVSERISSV", "assay": "Displacement of [125I]-N-(p-I-Bn)-THAZ from 5HT2C in Sprague-Dawley rat hippocampal membrane at 100 uM after 40 mins by autoradiography", "format": "tissue-based", "conditions": "Hippocampus"}, "[7]": {"target": "T3, 5-hydroxytryptamine receptor 2C (Rattus norvegicus, UniProt P08909)", "T3 sequence (P08909 whole entry)": "T2 sequence (whole entry)", "assay": "Displacement of [125I]-N-(p-I-Bn)-THAZ from 5HT2C receptor in rat cerebral cortex membrane after 1 hr by scintillation counting analysis", "format": "cell membranes"}, "[8]": {"target": "T4, 5-hydroxytryptamine receptor 2C (Homo sapiens, UniProt P28335)", "T4 sequence (P28335 whole entry)": "T1 sequence (whole entry)", "assay": "Agonist activity at human 5HT2C receptor expressed in HEK293 cells assessed as induction of intracellular calcium release measured for 90 secs by fluorescence assay", "format": "functional, cell-based", "conditions": "read-out: EC50"}, "Mus musculus [9]": {"test_system": "Mus musculus", "assay": "Procognitive effect in C57Bl/6J mouse assessed as number of novel arm entry at 0.43 mg/kg, po administered 30 mins prior to acquisition trial measured after 24 hrs in presence of SB242084", "format": "functional", "summary_of_the_method": "as §1"}, "[10]": {"target": "T1, 5-hydroxytryptamine receptor 2C (Homo sapiens)", "assay": "Agonist activity at human 5HT2C receptor expressed in HEK293 cells assessed as accumulation of IP1 incubated for 1 hr at 37 degC followed by 15 mins at RT by TR-FRET assay relative to 5HT", "format": "functional, cell-based", "summary_of_the_method": "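Polyclonal HEK293 lines stably expressing human 5-HT2A (variant 1) or 5-HT2C (INI isoform), detached and suspended at 1 × 10⁷ cells/mL in HBSS with 20 mM HEPES, 1 mM CaCl₂, 1 mM MgCl₂, pH 7.4. Ligands in buffer with 40 mM LiCl. Incubated 1 h at 37 °C, then 15 min RT. IP1 read by HTRF 665/615 ratio. Triplicate, at least four times.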"}, "Mus musculus [11]": {"test_system": "Mus musculus", "assay": "Procognitive effect in C57Bl/6J mouse assessed as number of familiar arm entry at 0.43 mg/kg, po administered 30 mins prior to acquisition trial measured after 24 hrs in presence of SB242084", "format": "functional", "summary_of_the_method": "as §1"}, "[12]": {"target": "T5, 5-hydroxytryptamine receptor 2A (Homo sapiens, UniProt P28223)", "T5 sequence (P28223 whole entry)": "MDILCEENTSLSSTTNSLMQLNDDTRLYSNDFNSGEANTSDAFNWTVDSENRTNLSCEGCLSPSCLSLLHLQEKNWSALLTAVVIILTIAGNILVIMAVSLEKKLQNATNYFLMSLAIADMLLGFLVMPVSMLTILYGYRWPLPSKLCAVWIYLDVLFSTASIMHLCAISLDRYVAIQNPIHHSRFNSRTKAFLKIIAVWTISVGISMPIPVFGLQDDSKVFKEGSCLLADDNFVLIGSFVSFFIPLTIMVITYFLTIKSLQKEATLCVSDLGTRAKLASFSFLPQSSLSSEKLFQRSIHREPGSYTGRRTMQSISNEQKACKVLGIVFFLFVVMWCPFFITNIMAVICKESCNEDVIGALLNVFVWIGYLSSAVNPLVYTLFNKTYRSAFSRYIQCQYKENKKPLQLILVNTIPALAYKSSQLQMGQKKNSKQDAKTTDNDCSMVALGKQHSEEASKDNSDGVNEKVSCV", "assay": "Agonist activity at human 5HT2A receptor expressed in HEK293 cells assessed as induction of intracellular calcium release by fluorescence assay relative to 5HT", "format": "functional, cell-based", "summary_of_the_method": "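Stable polyclonal 5-HT2A or 5-HT2C HEK293 cells seeded on poly-D-lysine plates (6 × 10⁴ cells/well). Next day loaded with Fluo-4/AM for 1 h at 37 °C in HBSS/20 mM HEPES/1 mM CaCl₂/1 mM MgCl₂/2.5 mM probenecid, pH 7.4. Fluorescence (485 ex/525 em) recorded before and up to 90 s after agonist. Response relative to 5-HT on the same plate. Duplicate, at least three times.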"}, "Homo sapiens [13]": {"species_on_record": "Homo sapiens", "assay": "Selectivity ratio of EC50 for human 5HT2C receptor to EC50 for M1 muscarinic receptor (unknown origin) by FLIPR assay"}, "[14]": {"target": "T5, 5-hydroxytryptamine receptor 2A", "assay": "Agonist activity at human 5HT2A receptor expressed in HEK293 cells assessed as induction of intracellular calcium release measured for 90 secs by fluorescence assay", "format": "functional, cell-based", "conditions": "read-out: EC50"}, "Mus musculus [15]": {"test_system": "Mus musculus", "assay": "Procognitive effect in C57Bl/6J mouse assessed as distance traveled in the novel arm at 0.43 mg/kg, po administered 30 mins prior to acquisition trial measured after 24 hrs by Y-maze test (reference value: 37 +/- 5.8%)", "format": "functional", "summary_of_the_method": "as §1"}, "[16]": {"target": "T2, 5-hydroxytryptamine receptor 2C (Rattus norvegicus)", "assay": "Displacement of [125I]-N-(p-I-Bn)-THAZ from 5HT2C receptor in rat midbrain membrane after 1 hr by scintillation counting analysis", "format": "cell membranes"}, "[17]": {"target": "T5, 5-hydroxytryptamine receptor 2A", "assay": "biochemical", "format": "cell-based, tsA201", "conditions": "read-out: Ki"}, "Mus musculus [18]": {"test_system": "Mus musculus", "assay": "Procognitive effect in C57Bl/6J mouse assessed as time spent in novel arm at 0.43 mg/kg, po administered 30 mins prior to acquisition trial measured after 24 hrs in presence of SB242084", "format": "functional", "summary_of_the_method": "as §1"}}, "note": "The source made the active and inactive calls. The rule behind the calls is not given here."}
{"smiles": "O=c1c2c(on1Cc1ccccc1)CCNCC2", "values": [{"measurement": "Activity", "setting": "Mus musculus [1]", "result": 30.6, "unit": "%"}, {"measurement": "Ratio EC50", "setting": "[2]", "result": 2}, {"measurement": "Activity", "setting": "Mus musculus [3]", "result": 38.5, "unit": "%"}, {"measurement": "Ratio EC50", "setting": "Homo sapiens [4]", "result": 20}, {"measurement": "Activity", "setting": "Mus musculus [5]", "result": 30.8, "unit": "%"}, {"measurement": "Activity", "setting": "[6]", "result": "inactive"}, {"measurement": "Ki", "setting": "[7]", "result": 724, "unit": "nM"}, {"measurement": "EC50", "setting": "[8]", "result": 420, "unit": "nM"}, {"measurement": "Activity", "setting": "Mus musculus [9]", "result": 32.8, "unit": "%"}, {"measurement": "Emax", "setting": "[10]", "result": 92, "unit": "%"}, {"measurement": "Activity", "setting": "Mus musculus [11]", "result": 33.6, "unit": "%"}, {"measurement": "Emax", "setting": "[12]", "result": 80, "unit": "%"}, {"measurement": "Ratio EC50", "setting": "Homo sapiens [13]", "result": 20}, {"measurement": "EC50", "setting": "[14]", "result": 550, "unit": "nM"}, {"measurement": "Activity", "setting": "Mus musculus [15]", "result": 40.4, "unit": "%"}, {"measurement": "Activity", "setting": "[16]", "result": "inactive"}, {"measurement": "Ki", "setting": "[17]", "result": 8800, "unit": "nM"}, {"measurement": "Activity", "setting": "Mus musculus [18]", "result": 36.6, "unit": "%"}]}
